Records with an inconclusive call do not appear.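 How the source made its calls, unless noted: active means viability increase at or above a cutoff of the median across tested compounds plus 3 SD (cut at about 8.5% in these data, passing the limit was not always enough); inconclusive means some gains above the cutoff, reason not given; inactive means the rest.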
Columns and labels:
[1] = S. cerevisiae growth inhibition in permissive medium (OD615), pilot counter-assay for S. cerevisiae lifespan shortening project, permissive growth control (AID 705;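 active means growth inhibition above 25% in both replicates, a cutoff set 3 SD above the mean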); settings: OD615, 24 h, at 10 µM, stronger effect = higher value
Summary of the method: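 System – S. cerevisiae with engineered DeaD lifespan system · Buffer or medium – SC raffinose/galactose permissive medium · Schedule – cells pre-grown 4 h, then 24 h compound exposure, 30 °C humidified · Technique – culture turbidity as optical density at 615 nm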

[2] = S. cerevisiae growth inhibition in restrictive medium, OD615, pilot screen, restrictive growth control, yeast lifespan reduction project (AID 706;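 active means growth inhibition above a set limit, 3 SD over mean compound inhibition, in both replicates, cut at about 43% in these data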;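 further: modified DeaD lifespan yeast strain shifted to restrictive glucose medium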); settings: OD615, 48 h, at 10 µM, stronger effect = higher value
Summary of the method: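 Material: engineered S. cerevisiae DeaD strain / Medium: glucose-based CSMM-D restrictive medium / Compound: single dose of 10 µM compound final, 0.25% DMSO / Timing: 4 h pre-incubation, 48 h exposure at 30 °C / Technique: OD615 absorbance reading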

[3] = doxorubicin toxicity protection in MRP-1 cells – H69AR cells, CellTiter-Glo, duplicate, MRP-1 activator project, pilot screen (AID 807); settings: H69AR viability with doxorubicin, CellTiter-Glo luminescence; at 10 µM; stronger effect = higher value;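 further: compound pretreatment 18-22 h then 72 h combined with doxorubicin; 0% = doxorubicin alone and 100% = vehicle without doxorubicin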
[4] = viability of HCT116 without oncogenic beta-catenin – human colon tumor cells, pilot screen (AID 823;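 active means cell viability at or below a set limit in both duplicate runs, the limit being the all-compound median minus 4 SD, cut at about 23% in these data, passing the limit was not always enough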;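 further: 0% = wells killed by 20 µM Hyamine and 100% = untreated DMSO cell wells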); settings: HCT116 beta-catenin knockout viability, CellTiter-Glo, 60 h; at 10 µM; stronger effect = lower value
[5] = viability of PTEN-null HCT116 cells – cell-based, HCT116 clonal line, CellTiter-Glo, pilot screen (AID 824;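 active means viability at or below 27.92% in each of two runs, the all-compound median minus 4 SD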;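 further: 0% = 20 µM Hyamine control and 100% = vehicle cell control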); settings: HCT116 PTEN-deleted viability, 60 h, at 10 µM, stronger effect = lower value
[6] = RAM pathway blockade in budding yeast – dse1pr::URA3 reporter, 5-FOA selection, pilot screen (AID 869;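 active means inhibition over a set limit, the all-compound mean plus 3 SD, in both replicate runs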;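 further: 0% = DMSO wells with no growth and 100% = 10 µM 1-NA-PP1 with full growth; RAM network block rescues cells from 5-FOA so hits raise OD615 growth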); settings: S. cerevisiae dse1pr::URA3 5-FOA growth, OD615, 2 d; at 10 µM; stronger effect = higher value; strain carries analog-sensitive mutant Cbk1 kinase
[7] = RAM signaling pathway blockade in yeast – S. cerevisiae, Pdr1DBD-CYC8 efflux-inhibited sensitized strain, primary screen (AID 1298;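 active means RAM network inhibition above 8.4% in each of two replicates, 3 SD over the compound average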;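 further: 0% = DMSO untreated cells without growth and 100% = 10 µM 1-NA-PP1 full growth; higher means more yeast growth rescued from 5-FOA killing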); settings: S. cerevisiae cbk1-as DSE1-URA3 strain, 5-FOA growth OD615, 2 d; at 50 µM; stronger effect = higher value

CC1CN(C2CC(C)(C)NC(C)(C)C2)CCC1=O (stereo not drawn)
inactive: growth inhibition [1] -5.84% | growth inhibition [2] -0.43% | viability increase [3] 1.05% | viability [4] 96.7% | viability [5] 100% | inhibition [6] -0.505% | RAM network inhibition [7] 5.32%

C=CCn1c(SCCC#N)nnc1-c1ccncc1
inactive: growth inhibition [1] -5.01% | growth inhibition [2] -18.7% | viability increase [3] -3.07% | viability [4] 100% | viability [5] 93.4% | inhibition [6] 1.88% | RAM network inhibition [7] -0.94%

Cc1ccc(NC(=O)CN(c2cc(C)cc(C)c2)S(=O)(=O)c2c(C)noc2C)nc1
inactive: growth inhibition [1] -8.61% | growth inhibition [2] -7.12% | viability increase [3] -3.03% | viability [4] 69.4% | viability [5] 70.6% | inhibition [6] 0.895% | RAM network inhibition [7] 7.84%

Cc1ccc2oc3c(c(=O)c2c1)C(c1ccc(F)cc1)N(CCCN1CCOCC1)C3=O (stereo not drawn)
inactive: growth inhibition [1] -3.52% | growth inhibition [2] -0.585% | viability increase [3] -4.72% | viability [4] 91% | viability [5] 89.6% | inhibition [6] 0.595% | RAM network inhibition [7] 0.29%

CS(=O)(=O)n1nc(C(=O)N2CCOCC2)nc1N
inactive: growth inhibition [1] -10% | growth inhibition [2] -18.6% | viability increase [3] 0.47% | viability [4] 103% | viability [5] 98.4% | inhibition [6] 2.68% | RAM network inhibition [7] 5.4%

COc1ccc(NC(=O)c2ccc3c(c2)n(C)c(=O)n3C)cc1
inactive: growth inhibition [1] -9.67% | growth inhibition [2] -7.33% | viability increase [3] -5.39% | viability [4] 55.7% | viability [5] 55.7% | inhibition [6] 1.06% | RAM network inhibition [7] 4.75%

Cc1ccc(CCNC(=O)CS(=O)Cc2nc(-c3cccc(C)c3)oc2C)cc1 (stereo not drawn)
inactive: growth inhibition [1] -4.94% | growth inhibition [2] 2.34% | viability increase [3] 2.47% | viability [4] 85.3% | viability [5] 86.9% | inhibition [6] 2.59% | RAM network inhibition [7] 6.2%

CCOC(=O)c1ccc(N2C(=O)C3ON(c4ccccc4)C(c4ccco4)C3C2=O)cc1 (stereo not drawn)
inactive: growth inhibition [1] -17.9% | growth inhibition [2] 5.19% | viability increase [3] -4.17% | viability [4] 102% | viability [5] 93.4% | inhibition [6] 1.73% | RAM network inhibition [7] 4.07%

CC(=O)Nc1ccc(S(=O)(=O)N2CCSCC2)cc1
inactive: growth inhibition [1] -14.7% | growth inhibition [2] -27.7% | viability increase [3] -2.25% | viability [4] 98.6% | viability [5] 98.5% | inhibition [6] 1.88% | RAM network inhibition [7] 3.21%

Cn1c(=O)oc2cc(S(=O)(=O)N3CCc4ccccc4C3)ccc21
inactive: growth inhibition [1] -14.7% | growth inhibition [2] -5.15% | viability increase [3] -2.36% | viability [4] 99.2% | viability [5] 91.9% | inhibition [6] 2.58% | RAM network inhibition [7] 5.77%

COc1cccc(NC=C2C(=O)OC3(CCCCC3)OC2=O)c1
inactive: growth inhibition [1] -8.74% | growth inhibition [2] 5.97% | viability increase [3] -1.85% | viability [4] 95.1% | viability [5] 104% | inhibition [6] 2.04% | RAM network inhibition [7] 5.16%

COc1ccc(C(=O)O)cc1Nc1cc(C)nc2ncnn12
inactive: growth inhibition [1] 1.95% | growth inhibition [2] -2.37% | viability increase [3] -1.14% | viability [4] 103% | viability [5] 93% | inhibition [6] 0.015% | RAM network inhibition [7] 0.94%

O=C(COC(=O)c1ccc(S(=O)(=O)N2CCOCC2)cc1)NC1CCCCCC1
inactive: growth inhibition [1] -5.28% | growth inhibition [2] -3.04% | viability increase [3] 0.74% | viability [4] 101% | viability [5] 105% | inhibition [6] 1.42% | RAM network inhibition [7] 3.1%

Clc1ccc(C2CC(c3cccs3)n3ncnc3N2)cc1Cl (stereo not drawn)
inactive: growth inhibition [1] -2.88% | growth inhibition [2] 29.1% | viability increase [3] -5.77% | viability [4] 80.2% | viability [5] 72.9% | inhibition [6] 0.94% | RAM network inhibition [7] -1.53%

COc1ccc(NC(C)=O)c2nc(C)c(C)nc12
inactive: growth inhibition [1] 7.39% | growth inhibition [2] -2.71% | viability increase [3] -3.32% | viability [4] 98% | viability [5] 93.9% | inhibition [6] 1.17% | RAM network inhibition [7] 1.29%

CCc1ccc(NC(=O)C2CC=CCC2C(=O)O)cc1 (stereo not drawn)
inactive: growth inhibition [1] 6.68% | growth inhibition [2] 5.45% | viability increase [3] 0.72% | viability [4] 98.1% | viability [5] 98.9% | inhibition [6] -0.5% | RAM network inhibition [7] 4.12%

O=C(CSc1ncccn1)NCCc1ccccc1
inactive: growth inhibition [1] -4.5% | growth inhibition [2] 2.61% | viability increase [3] -1.26% | viability [4] 96% | viability [5] 97.2% | inhibition [6] 2.3% | RAM network inhibition [7] 2.5%

Cc1cc(C)n(CC(=O)n2c3ccccc3c3ccccc32)n1
inactive: growth inhibition [1] 5.86% | growth inhibition [2] -3.37% | viability increase [3] -3.82% | viability [4] 78.2% | viability [5] 91.7% | inhibition [6] 0.155% | RAM network inhibition [7] -1.18%

Cn1nc(-c2ccc(Cl)cc2)c2cc(C(=O)NCc3ccco3)sc21
inactive: growth inhibition [1] -1.08% | growth inhibition [2] -3.58% | viability increase [3] -7.27% | viability [4] 59.6% | viability [5] 47% | inhibition [6] 2.54% | RAM network inhibition [7] 5.89%

Cc1sc2nc(SCC(=O)NCc3ccco3)[nH]c(=O)c2c1C
inactive: growth inhibition [1] -4% | growth inhibition [2] -4.97% | viability increase [3] -3.92% | viability [4] 106% | viability [5] 101% | inhibition [6] 2.67% | RAM network inhibition [7] 5.12%

c1coc(C2Nc3ccccc3-c3nc4ccccc4n32)c1 (stereo not drawn)
inactive: growth inhibition [1] -27.2% | growth inhibition [2] -4.04% | viability increase [3] -4.32% | viability [4] 66.6% | viability [5] 68.1% | inhibition [6] 2.14% | RAM network inhibition [7] 8.31%

O=C1CCC(=O)N1CNc1cccnc1
inactive: growth inhibition [1] -7.25% | growth inhibition [2] -12.2% | viability increase [3] -0.41% | viability [4] 95.3% | viability [5] 103% | inhibition [6] 0.34% | RAM network inhibition [7] 5.5%

CCCn1c(C2CC(=O)N(c3cc(OC)ccc3OC)C2)nc2ccccc21 (stereo not drawn)
inactive: growth inhibition [1] -6.39% | growth inhibition [2] -14.7% | viability increase [3] -2.88% | viability [4] 98.4% | viability [5] 94.8% | inhibition [6] 1.6% | RAM network inhibition [7] 5%

Cn1c(=O)c2c(SCc3cccnc3)nc(CC(C)(C)C)nc2n(C)c1=O
inactive: growth inhibition [1] 0.2% | growth inhibition [2] -12% | viability increase [3] -6.27% | viability [4] 87.2% | viability [5] 80.9% | inhibition [6] 0.1% | RAM network inhibition [7] 3.24%
